Laboratory results published in ChEMBL document CHEMBL4219174, “Synthesis and evaluation of 2,9-disubstituted 8-phenylthio/phenylsulfinyl-9H-purine as new EGFR inhibitors” (Bioorg Med Chem, 2018).
Each block holds one compound with its values, some of them ahead of it. Calls of active or inactive are those of the source. No cut-off for these calls is given here.

Tests used:
HCC827 [1] = test: Antiproliferative activity against human HCC827 cells after 72 hrs by MTT assay; assay type: functional, cell-based; settings: HCC827, 72 h
NCI-H1975 = test: Antiproliferative activity against human NCI-H1975 cells after 72 hrs by MTT assay; assay type: functional, cell-based; settings: NCI-H1975, 72 h
[2] = target: Epidermal growth factor receptor (Homo sapiens, UniProt P00533, C797S/L858R/T790M); test: Inhibition of EGFR L858R/T790M/C797S triple mutant (unknown origin) using poly (Glu, Tyr) as substrate after 40 mins by kinase-glo plus luminescence assay
Epidermal growth factor receptor (Homo sapiens, UniProt P00533, C797S/L858R/T790M), sequence (P00533 25-1210 T790M/C797S/L858R limits assumed): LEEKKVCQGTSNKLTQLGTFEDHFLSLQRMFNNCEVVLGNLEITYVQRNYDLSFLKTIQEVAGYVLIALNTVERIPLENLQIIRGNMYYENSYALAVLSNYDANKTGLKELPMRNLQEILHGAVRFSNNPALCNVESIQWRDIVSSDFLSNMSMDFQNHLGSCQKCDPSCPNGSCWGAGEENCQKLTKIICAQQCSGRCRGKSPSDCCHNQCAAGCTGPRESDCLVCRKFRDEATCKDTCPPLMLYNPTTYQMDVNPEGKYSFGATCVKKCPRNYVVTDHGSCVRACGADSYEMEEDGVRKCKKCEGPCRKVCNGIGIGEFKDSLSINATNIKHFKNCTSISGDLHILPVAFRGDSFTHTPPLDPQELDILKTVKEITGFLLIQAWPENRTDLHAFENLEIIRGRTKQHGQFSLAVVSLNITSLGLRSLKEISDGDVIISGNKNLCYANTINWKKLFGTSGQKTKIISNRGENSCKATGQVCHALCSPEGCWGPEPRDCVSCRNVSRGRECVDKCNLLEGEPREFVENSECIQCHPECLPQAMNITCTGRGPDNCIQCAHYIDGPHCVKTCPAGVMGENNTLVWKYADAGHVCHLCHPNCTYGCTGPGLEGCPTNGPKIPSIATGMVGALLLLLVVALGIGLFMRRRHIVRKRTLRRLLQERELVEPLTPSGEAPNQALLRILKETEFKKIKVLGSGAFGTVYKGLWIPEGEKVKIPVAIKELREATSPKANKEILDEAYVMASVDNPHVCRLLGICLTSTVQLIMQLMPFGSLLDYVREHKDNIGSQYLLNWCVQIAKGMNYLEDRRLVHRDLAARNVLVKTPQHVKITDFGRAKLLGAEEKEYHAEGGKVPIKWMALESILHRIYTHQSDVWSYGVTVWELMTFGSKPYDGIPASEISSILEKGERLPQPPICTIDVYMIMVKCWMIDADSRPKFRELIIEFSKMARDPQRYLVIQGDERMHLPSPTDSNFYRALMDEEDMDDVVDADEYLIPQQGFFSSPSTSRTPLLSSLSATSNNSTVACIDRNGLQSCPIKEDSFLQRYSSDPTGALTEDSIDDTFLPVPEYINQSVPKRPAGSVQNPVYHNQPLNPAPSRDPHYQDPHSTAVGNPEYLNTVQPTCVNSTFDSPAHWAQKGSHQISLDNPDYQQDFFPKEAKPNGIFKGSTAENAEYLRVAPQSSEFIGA

[3] = Selectivity ratio of IC50 for human A549 cells to IC50 for human HCC827 cells; assay type: functional
[4] = Selectivity ratio of IC50 for human NCI-H1975 cells to IC50 for human HCC827 cells; assay type: functional
HCC827 [5] = test: Antiproliferative activity against human HCC827 cells at 1 uM after 72 hrs by MTT assay relative to control; assay type: functional; settings: for Emax at 1 µM: Homo sapiens, HCC827, 72 h
Outline: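 Human lung carcinoma HCC827 cells (EGFR Del E746-A750) were tested by MTT colorimetric assay, with gefitinib and AZD9291 as positive controls. The read-out was percent growth inhibition at a single fixed concentration.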

A549 = test: Antiproliferative activity against human A549 cells after 72 hrs by MTT assay; assay type: functional, cell-based; settings: A549, 72 h
[6] = target: T1, Epidermal growth factor receptor (Homo sapiens, UniProt P00533); test: Inhibition of wild type EGFR (unknown origin) using poly (Glu, Tyr) as substrate after 40 mins by kinase-glo plus luminescence assay
T1 sequence (P00533 whole entry): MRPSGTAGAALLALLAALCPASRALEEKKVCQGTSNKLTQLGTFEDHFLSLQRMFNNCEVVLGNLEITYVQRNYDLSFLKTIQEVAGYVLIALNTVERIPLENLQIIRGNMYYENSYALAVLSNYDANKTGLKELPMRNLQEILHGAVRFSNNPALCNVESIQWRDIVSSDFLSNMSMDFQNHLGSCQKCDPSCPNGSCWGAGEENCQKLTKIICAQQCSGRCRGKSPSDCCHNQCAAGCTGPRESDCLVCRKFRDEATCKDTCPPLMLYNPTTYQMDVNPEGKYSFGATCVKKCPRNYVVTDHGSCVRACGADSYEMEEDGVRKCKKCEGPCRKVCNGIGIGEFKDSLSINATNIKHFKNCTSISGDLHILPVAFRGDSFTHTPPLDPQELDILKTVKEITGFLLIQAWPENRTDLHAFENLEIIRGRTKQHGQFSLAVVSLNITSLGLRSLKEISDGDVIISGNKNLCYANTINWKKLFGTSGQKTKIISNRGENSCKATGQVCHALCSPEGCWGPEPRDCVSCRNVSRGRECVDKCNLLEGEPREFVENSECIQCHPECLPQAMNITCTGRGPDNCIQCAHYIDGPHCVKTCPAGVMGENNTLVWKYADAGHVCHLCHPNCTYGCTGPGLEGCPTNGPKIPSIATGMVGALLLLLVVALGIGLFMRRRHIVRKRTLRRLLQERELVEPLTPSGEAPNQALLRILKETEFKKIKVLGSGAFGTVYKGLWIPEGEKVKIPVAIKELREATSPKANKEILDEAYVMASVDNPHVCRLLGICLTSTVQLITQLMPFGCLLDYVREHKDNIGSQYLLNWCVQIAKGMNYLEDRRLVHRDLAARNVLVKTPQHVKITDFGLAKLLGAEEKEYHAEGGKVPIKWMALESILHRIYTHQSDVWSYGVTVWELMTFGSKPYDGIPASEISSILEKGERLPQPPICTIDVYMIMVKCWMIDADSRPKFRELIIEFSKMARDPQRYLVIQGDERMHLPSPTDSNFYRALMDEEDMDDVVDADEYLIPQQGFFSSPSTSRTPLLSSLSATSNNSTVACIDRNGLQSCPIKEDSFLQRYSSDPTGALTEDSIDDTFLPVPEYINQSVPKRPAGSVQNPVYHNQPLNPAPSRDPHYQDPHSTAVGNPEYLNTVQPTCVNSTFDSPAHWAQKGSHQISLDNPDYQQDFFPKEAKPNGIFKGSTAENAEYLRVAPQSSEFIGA

[7] = target: T1, Epidermal growth factor receptor; test: Inhibition of EGFR auto-phosphorylation in human HCC827 cells after 8 hrs by Western blot analysis; assay type: cell-based
Mus musculus = test: Toxicity in nude Balb/c mouse xenografted with human HCC827 cells assessed as increase in body weight at 5 mg/kg, po administered once daily for 20 days measured every day till day 21; assay type: organism-based; settings: in vivo, 480 h
Outline: (§1)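 HCC827 (EGFR Del E746-A750) xenografts in nude mice, n = 6 per group. Oral dosing at 1 or 5 mg/kg once daily for 20 days, compared against a vehicle group. Read-outs were tumor growth curves and body weight over the treatment period, plus final tumor weight after 20 days. Significance was tested vs vehicle.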

HCC827 [8] = test: Anti-tumor activity against human HCC827 cells xenografted in nude Balb/c mouse assessed as tumor growth inhibition at 5 mg/kg, po administered once daily for 20 days measured once in three days till day 21; assay type: functional, organism-based; outline: as §1
[9] = target: Epidermal growth factor receptor (Homo sapiens, UniProt P00533, L858R/T790M); test: Inhibition of EGFR L858R/T790M double mutant (unknown origin) using poly (Glu, Tyr) as substrate after 40 mins by kinase-glo plus luminescence assay
Epidermal growth factor receptor (Homo sapiens, UniProt P00533, L858R/T790M), sequence (P00533 25-1210 T790M/L858R limits assumed): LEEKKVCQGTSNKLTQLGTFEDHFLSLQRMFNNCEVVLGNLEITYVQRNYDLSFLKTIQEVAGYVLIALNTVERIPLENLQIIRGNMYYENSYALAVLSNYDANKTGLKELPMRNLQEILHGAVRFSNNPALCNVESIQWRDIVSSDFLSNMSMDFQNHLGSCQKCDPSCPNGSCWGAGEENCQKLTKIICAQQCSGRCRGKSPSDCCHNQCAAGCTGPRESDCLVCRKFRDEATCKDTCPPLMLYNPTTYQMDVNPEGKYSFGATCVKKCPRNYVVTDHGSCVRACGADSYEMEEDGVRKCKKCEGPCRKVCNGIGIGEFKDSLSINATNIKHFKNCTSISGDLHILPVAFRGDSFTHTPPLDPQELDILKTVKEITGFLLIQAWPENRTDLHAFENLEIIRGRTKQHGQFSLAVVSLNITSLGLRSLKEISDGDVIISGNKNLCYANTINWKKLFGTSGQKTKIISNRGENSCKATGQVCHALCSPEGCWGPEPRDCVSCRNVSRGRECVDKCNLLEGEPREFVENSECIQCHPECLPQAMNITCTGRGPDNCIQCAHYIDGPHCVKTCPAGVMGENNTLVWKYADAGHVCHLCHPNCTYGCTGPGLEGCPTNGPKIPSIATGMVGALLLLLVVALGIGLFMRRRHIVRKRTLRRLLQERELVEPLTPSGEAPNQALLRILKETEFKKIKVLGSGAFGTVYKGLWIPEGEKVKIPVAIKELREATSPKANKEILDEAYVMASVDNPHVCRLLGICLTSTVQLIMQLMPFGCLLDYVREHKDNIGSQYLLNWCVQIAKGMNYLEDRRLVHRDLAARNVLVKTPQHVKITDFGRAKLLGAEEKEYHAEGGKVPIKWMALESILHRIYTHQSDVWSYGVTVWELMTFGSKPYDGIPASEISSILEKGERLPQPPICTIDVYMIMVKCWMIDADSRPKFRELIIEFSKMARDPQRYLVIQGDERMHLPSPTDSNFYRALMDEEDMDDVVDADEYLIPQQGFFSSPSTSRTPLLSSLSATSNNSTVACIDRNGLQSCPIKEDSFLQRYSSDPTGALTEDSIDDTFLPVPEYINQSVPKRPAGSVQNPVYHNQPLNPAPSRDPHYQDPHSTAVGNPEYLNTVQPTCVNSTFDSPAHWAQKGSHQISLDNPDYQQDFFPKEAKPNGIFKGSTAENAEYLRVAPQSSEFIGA

Compound: CN1CCN(c2ccc(Nc3ncc4nc([S+]([O-])Cc5cccnc5)n(C5CCCC5)c4n3)cc2)CC1 (stereo not drawn)
- IC50 (HCC827 [1]): 2350 nM

Compound: CN1CCN(c2ccc(Nc3ncc4nc([S+]([O-])Cc5ccccc5)n(C5CCOCC5)c4n3)cc2)CC1 (stereo not drawn)
- IC50 (HCC827 [1]): 433 nM

Compound: CN1CCN(c2ccc(Nc3ncc4nc(SCc5cccnc5)n(C5CCCC5)c4n3)cc2)CC1
- IC50 (HCC827 [1]): 517 nM

Compound: CN1CCN(c2ccc(Nc3ncc4nc(SCc5cccnc5)n(C5CCOCC5)c4n3)cc2)CC1
- IC50 (HCC827 [1]): 500 nM

Compound: CN1CCN(c2ccc(Nc3ncc4nc([S+]([O-])c5ccccc5)n(C5CC5)c4n3)cc2)CC1 (stereo not drawn)
- IC50 (HCC827 [1]): 1630 nM

Compound: CN1CCN(c2ccc(Nc3ncc4nc([S+]([O-])c5ccccc5)n(CC5CC5)c4n3)cc2)CC1 (stereo not drawn)
- IC50 (HCC827 [1]): 838 nM

Compound: CN(C)CCN(C)c1ccc(Nc2ncc3nc([S+]([O-])c4ccccc4)n(C4CCOCC4)c3n2)cc1 (stereo not drawn)
- IC50 (HCC827 [1]): 1330 nM

Compound: CN(C)C1CCN(c2ccc(Nc3ncc4nc([S+]([O-])c5ccccc5)n(C5CCOCC5)c4n3)cc2)CC1 (stereo not drawn)
- IC50 (HCC827 [1]): 1290 nM

Compound: CN1CCC(Oc2ccc(Nc3ncc4nc([S+]([O-])c5ccccc5)n(C5CCOCC5)c4n3)cc2)CC1 (stereo not drawn)
- IC50 (HCC827 [1]): 853 nM

Compound: CN(C)CCN(C)c1ccc(Nc2ncc3nc(Sc4ccccc4)n(C4CCOCC4)c3n2)cc1
- IC50 (HCC827 [1]): 499 nM

Compound: CN1CCN(c2ccc(Nc3ncc4nc(SCc5cccnc5)n(C5CC5)c4n3)cc2)CC1
- IC50 (HCC827 [1]): 8830 nM

Compound: CN1CCN(c2ccc(Nc3ncc4nc([S+]([O-])Cc5cccnc5)n(C5CCOCC5)c4n3)cc2)CC1 (stereo not drawn)
- IC50 (HCC827 [1]): > 10000 nM

Compound: CN1CCN(c2ccc(Nc3ncc4nc(Sc5ccccc5)n(CC5CC5)c4n3)cc2)CC1
- IC50 (HCC827 [1]): 660 nM

Compound: CN(C)CCOc1ccc(Nc2ncc3nc([S+]([O-])c4ccc(F)cc4)n(C4CCOCC4)c3n2)cc1 (stereo not drawn)
- IC50 (HCC827 [1]): 553 nM

Second part, led by results:

- IC50 (HCC827 [1]): 214 nM
Compound: CC(C)n1c([S+]([O-])c2ccccc2)nc2cnc(Nc3ccc(N4CCN(C)CC4)cc3)nc21 (stereo not drawn)

- IC50 (HCC827 [1]): 44.3 nM
- IC50 (NCI-H1975): 9610 nM
- IC50 [2]: 556 nM
- IC50 (A549): > 10000 nM
Compound: CN(C)CCOc1ccc(Nc2ncc3nc(Sc4ccccc4)n(C4CCOCC4)c3n2)cc1
- Ratio IC50 [3]: >226
- Ratio IC50 [4]: 217
- Emax at 1 µM (HCC827 [5]): 78%

- IC50 (HCC827 [1]): 64.7 nM
- IC50 (NCI-H1975): 5110 nM
- IC50 (A549): > 10000 nM
Compound: CN1CCN(c2ccc(Nc3ncc4nc([S+]([O-])c5ccccc5)n(C5CCCC5)c4n3)cc2)CC1 (stereo not drawn)
- Ratio IC50 [3]: >154
- Ratio IC50 [4]: 79

- IC50 (HCC827 [1]): 268 nM
Compound: CN1CCN(c2ccc(Nc3ncc4nc([S+]([O-])c5ccccc5)n([C@H]5CC[C@H](O)CC5)c4n3)cc2)CC1 (stereo partly drawn)

- IC50 (HCC827 [1]): 411 nM
Compound: CN1CCN(c2ccc(Nc3ncc4nc([S+]([O-])c5ccccc5)n(C5CCOCC5)c4n3)cc2)CC1 (stereo not drawn)

- IC50 (HCC827 [1]): 42.6 nM
- IC50 (NCI-H1975): 2260 nM
- IC50 [2]: 892 nM
- IC50 (A549): 2940 nM
Compound: CN1CCN(c2ccc(Nc3ncc4nc(Sc5ccccc5)n(C5CCOCC5)c4n3)cc2)CC1
- Ratio IC50 [3]: 69
- Ratio IC50 [4]: 53

- IC50 (HCC827 [1]): 51.2 nM
- IC50 (NCI-H1975): 5580 nM
- IC50 (A549): 237 nM
Compound: CN1CCN(c2ccc(Nc3ncc4nc(Sc5ccccc5)n(C5CCCC5)c4n3)cc2)CC1
- Ratio IC50 [3]: 5
- Ratio IC50 [4]: 109

- IC50 (HCC827 [1]): 29.4 nM
- IC50 [6]: 1.6 nM
- IC50 (NCI-H1975): 4990 nM
- IC50 [2]: 331 nM
- inhibition [7]: Dose-dependent effect
- IC50 [9]: 104 nM
- IC50 (A549): > 10000 nM
Compound: CN(C)C1CCN(c2ccc(Nc3ncc4nc(Sc5ccccc5)n(C5CCOCC5)c4n3)cc2)CC1
- Ratio IC50 [3]: >340
- Ratio IC50 [4]: 170
- Emax at 1 µM (HCC827 [5]): 81%
- Activity (Mus musculus): Non-Toxic
- TGI (HCC827 [8]): Active

- IC50 (HCC827 [1]): 359 nM
Compound: CN(C)CCOc1ccc(Nc2ncc3nc([S+]([O-])c4cccc(F)c4)n(C4CCOCC4)c3n2)cc1 (stereo not drawn)

- IC50 (HCC827 [1]): 51.4 nM
- IC50 (NCI-H1975): 2770 nM
- IC50 [2]: 805 nM
- IC50 (A549): 3360 nM
Compound: CN(C)CCOc1ccc(Nc2ncc3nc(Sc4cccc(F)c4)n(C4CCOCC4)c3n2)cc1
- Ratio IC50 [3]: 65
- Ratio IC50 [4]: 54

- IC50 (HCC827 [1]): 35.9 nM
Compound: CN1CCN(c2ccc(Nc3ncc4nc(Nc5ccccc5)n(C5CCCC5)c4n3)cc2)CC1
- Emax at 1 µM (HCC827 [5]): 70%

- IC50 (HCC827 [1]): 50.3 nM
- IC50 (NCI-H1975): > 10000 nM
- IC50 (A549): > 10000 nM
Compound: CN(C)CCOc1ccc(Nc2ncc3nc([S+]([O-])c4ccccc4)n(C4CCOCC4)c3n2)cc1 (stereo not drawn)
- Ratio IC50 [3]: >198
- Ratio IC50 [4]: >198

- IC50 (HCC827 [1]): 106 nM
Compound: CN1CCN(c2ccc(Nc3ncc4nc(SCc5ccccc5)n(C5CCOCC5)c4n3)cc2)CC1

- IC50 (HCC827 [1]): 290 nM
Compound: CC(C)n1c(Sc2ccccc2)nc2cnc(Nc3ccc(N4CCN(C)CC4)cc3)nc21

- IC50 (HCC827 [1]): 42.6 to 47.9 nM
- IC50 (NCI-H1975): 1320 nM
- IC50 [2]: 529 nM
- IC50 (A549): 426 nM
Compound: CN1CCN(c2ccc(Nc3ncc4nc(Sc5ccccc5)n([C@H]5CC[C@H](O)CC5)c4n3)cc2)CC1
- Ratio IC50 [3]: 10
- Ratio IC50 [4]: 31

- IC50 (HCC827 [1]): 140 nM
Compound: CN1CCC(Oc2ccc(Nc3ncc4nc(Sc5ccccc5)n(C5CCOCC5)c4n3)cc2)CC1

- IC50 (HCC827 [1]): 47.8 nM
- IC50 [6]: 2.5 nM
- IC50 (NCI-H1975): 6260 nM
- IC50 [2]: 114 nM
- IC50 [9]: 189 nM
- IC50 (A549): 4850 nM
Compound: CN(C)CCOc1ccc(Nc2ncc3nc(Sc4ccc(F)cc4)n(C4CCOCC4)c3n2)cc1
- Ratio IC50 [3]: 101
- Ratio IC50 [4]: 131

- IC50 (HCC827 [1]): 304 nM
Compound: CN1CCN(c2ccc(Nc3ncc4nc(Sc5ccccc5)n(C5CC5)c4n3)cc2)CC1
